Experimental data of several laboratories.
Target: Phosphatidylinositol 4-kinase beta (PI4KB, Homo sapiens, UniProt Q9UBF8)

Cc1nn(C)cc1-c1nc2c(N3CCN(Cc4ccc(Cl)cc4)CC3)c(Cl)cnc2[nH]1
remaining binding (binding; competition with immobilised ligand; 1 µM): 100%

Cn1cncc1[C@](O)(COc1ccc(C#N)cc1-c1ccc(OC(F)(F)F)cc1)c1ccc(C#N)cc1
remaining binding (cell-free assay; competition with immobilised ligand; 1 µM): 94%

Cn1cc(-c2cccc(N3CCc4c(sc5c4CC(C)(C)C5)C3=O)c2CO)cc(Nc2ccncn2)c1=O
inhibition (enzyme activity; inhibitor; 1 µM): -4%

Nc1ncc(-c2nc(N3CCOCC3)nc(N3CCOCC3)n2)c(C(F)F)n1
remaining binding (binding; competition with immobilised ligand; 10 µM): 75%

C#Cc1n[nH]c2c(-c3cn(C(C)c4ccccn4)c(=O)[nH]c3=O)cc(F)cc12 (centres unmarked)
inhibition (enzyme activity; inhibitor; 1 µM): -4.1%

COc1ncccc1-c1cnn2ccc(N3CCN(C(=O)OC(C)C)CC3)nc12
remaining binding (binding; competition with immobilised ligand; 1 µM): 100%

Cn1cc(-c2cc(F)cc(N3CCn4c(cc5c4CCCC5)C3=O)c2CO)cc(Nc2ccc(N3CCN(C4COC4)CC3)cn2)c1=O
inhibition (enzyme activity; inhibitor; 0.1 µM): -3%

C#Cc1n[nH]c2c(-c3cn([C@@H](C)c4ccccc4)c(=O)[nH]c3=O)cc(F)cc12
inhibition (enzyme activity; inhibitor; 0.1 µM): -2.5%
